In ChEMBL document CHEMBL3046122, “Preparation and biological activity of four epiprogoitrin myrosinase-derived products” (2001):
Activity calls are given as the source filed them. The calls are words filed in the database; no cut-off is given here.

Columns and labels:
Lactuca sativa [1] = test: Antigerminative activity against Lactuca sativa (lettuce) seeds at 2 mM after 7 days relative to control; type: functional, organism-based
How it was run: (§1)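 Lettuce (L. sativa cv. Romana) seeds germinated on filter paper at 20 °C for 7 days with each product at 0.4-32.0 mM. Read-out is the mean percentage of normal seedlings, expressed as percent of the untreated control.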

Lactuca sativa [2] = test: Toxicity against Lactuca sativa (lettuce) assessed as root apex necrosis at low concentration after 7 days; type: functional, organism-based
How it was run: (§2)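 Lettuce (L. sativa cv. Romana) seeds were kept on filter paper at 20 °C for 7 days with each product at 0.4-32.0 mM. Seedlings were scored at the end for abnormalities: root apex necrosis, absent cotyledons, and imbibed seeds with broken coats from starting radicle protrusion.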

Lactuca sativa [3] = test: Toxicity against Lactuca sativa (lettuce) assessed as seed radicle protrusion at low concentration after 7 days; type: functional, organism-based; how it was run: as §2
Lactuca sativa [4] = test: Toxicity against Lactuca sativa (lettuce) assessed as decrease in cotyledons at low concentration after 7 days; type: functional, organism-based; how it was run: as §2
Lactuca sativa [5] = test: Antigerminative activity against Lactuca sativa (lettuce) seeds up to 0.8 mM after 7 days relative to control; type: functional, organism-based; how it was run: as §1
Lactuca sativa [6] = test: Antigerminative activity against Lactuca sativa (lettuce) seeds at 1.2 mM after 7 days relative to control; type: functional; how it was run: as §1
Lactuca sativa [7] = test: Toxicity against Lactuca sativa (lettuce) assessed as Inhibition of root growth at 0.4 to 2 mM after 7 days relative to control; type: functional, organism-based
How it was run: (§3)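 Lettuce (L. sativa cv. Romana) seeds were kept on filter paper at 20 °C for 7 days with each product at 0.4-32.0 mM. Root length of normal seedlings was measured at the end and given as percent of the untreated control. Three replicates were run.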

Lactuca sativa [8] = test: Toxicity against Lactuca sativa (lettuce) assessed as imbibed seed with broken seed coat at low concentration after 7 days; type: functional, organism-based; how it was run: as §2
Lactuca sativa [9] = test: Toxicity against Lactuca sativa (lettuce) assessed as branched root formation at low concentration after 7 days; type: functional, organism-based
Lactuca sativa [10] = test: Toxicity against Lactuca sativa (lettuce) assessed as Inhibition of root growth at 8 to 32 mM after 7 days relative to control; type: functional, organism-based
How it was run: (§4)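 Lettuce (L. sativa cv. Romana) seeds germinated on filter paper at 20 °C for 7 days with doses of 0.4-32.0 mM. Root length of normal seedlings was measured at the end and expressed as percent of control. Three replicates were run, with standard error given.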

Lactuca sativa [11] = test: Antigerminative activity against Lactuca sativa (lettuce) seeds up to 16 mM after 7 days relative to control; type: functional, organism-based
How it was run: (§5)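 Lettuce seeds (L. sativa cv. Romana) incubated on filter paper at 20 °C for 7 days with each product at 0.4-32.0 mM. Read-out was the mean percentage of normal seedlings, expressed as percent of the untreated control.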

Lactuca sativa [12] = test: Toxicity against Lactuca sativa (lettuce) assessed as Inhibition of root growth at 4 mM after 7 days relative to control; type: functional; parameters: scale not given: the % may be the effect or the level left; how it was run: as §4
Lactuca sativa [13] = test: Toxicity against Lactuca sativa (lettuce) assessed as root tissue rotting at 32 mM after 7 days; type: functional, organism-based
Lactuca sativa [14] = test: Toxicity against Lactuca sativa (lettuce) assessed as decrease in root hair at 24 to 32 mM after 7 days; type: functional, organism-based
Lactuca sativa [15] = test: Antigerminative activity against Lactuca sativa (lettuce) seeds at 24 to 32 mM after 7 days relative to control; type: functional, organism-based; how it was run: as §5
Lactuca sativa [16] = test: Toxicity against Lactuca sativa (lettuce) assessed as Inhibition of root growth after 7 days relative to control; type: functional, organism-based; how it was run: as §3
Lactuca sativa [17] = test: Antigerminative activity against Lactuca sativa (lettuce) seeds up to 2.4 to 3.2 mM after 7 days relative to control; type: functional, organism-based; how it was run: as §1
Lactuca sativa [18] = test: Toxicity against Lactuca sativa (lettuce) assessed as Inhibition of root growth up to 16 mM after 7 days relative to control; type: functional, organism-based; how it was run: as §3
Lactuca sativa [19] = test: Antigerminative activity against Lactuca sativa (lettuce) seeds at 0.8 to 20 mM after 7 days relative to control; type: functional, organism-based; how it was run: as §1

SMILES | Activity (Lactuca sativa [1]) | Activity (Lactuca sativa [2]) | Activity (Lactuca sativa [3]) | Activity (Lactuca sativa [4]) | Activity (Lactuca sativa [5]) | Activity (Lactuca sativa [6]) [%] | Activity (Lactuca sativa [7]) | Activity (Lactuca sativa [8]) | Activity (Lactuca sativa [9]) | Activity (Lactuca sativa [10]) | Activity (Lactuca sativa [11]) | Activity (Lactuca sativa [12]) [%] | Activity (Lactuca sativa [13]) | Activity (Lactuca sativa [14]) | Activity (Lactuca sativa [15]) | Activity (Lactuca sativa [16]) | Activity (Lactuca sativa [17]) | Activity (Lactuca sativa [18]) | Activity (Lactuca sativa [19])
N#CC[C@H](O)[C@@H]1CS1 | Active | Active | Active | Active | Active | 40 | Active | Active | – | – | – | – | – | – | – | – | – | – | –
C=C[C@@H]1CNC(=S)O1 | – | – | – | – | – | – | – | – | Active | Active | inactive | >40 | Active | Active | Active | – | – | – | –
N#CC[C@H](O)[C@H]1CS1 | – | Active | Active | Active | – | – | – | Active | – | – | – | – | – | – | – | Dose-dependent effect | Active | – | –
C=C[C@@H](O)CC#N | – | Active | Active | Active | – | – | – | Active | – | – | – | – | – | – | – | – | – | inactive | Active
